Measured values: PMC7668563 (International journal of molecular biology (Edmond, Okla.), 2020)
Read-outs that look alike come from different tables or passages of the source.

Tests used:
[1] = tested on: human breast adenocarcinoma cell line, MCF-7; test: MTT cell viability assay on MCF-7, 72 h exposure; format: cell-based; details: read-out: IC50 (±SD), MCF-7, MCF-7, 72 h of exposure
Method in brief: (§1)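 HT-29 was grown in McCoy's 5A with 10% FBS. MCF-7 was grown in MEM with 10% FBS and 0.01 mg/mL insulin. Both were kept at 37°C, 5% CO2, trypsinized at 70–80% confluency and seeded at 1.5×10^4 cells/well for 24 h. Cells were then exposed for 72 h to test compound in 5% DMSO/95% medium, with DMSO-medium controls. MTT was added as a 2.67 mg/mL solution for 2 h. Formazan was dissolved in 10% Triton X-100/isopropanol and read at A570 minus A620. IC50 came from a sigmoidal fit of viability vs log concentration, eight replicas, triplicate, ±SD.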

[2] = tested on: human colorectal adenocarcinoma cell line, HT-29; test: MTT cell viability assay on HT-29, 72 h exposure; format: cell-based; details: read-out: IC50 (±SD), HT-29, HT-29, 72 h of exposure
Method in brief: as §1

[3] = molecular target: T1, apo-human transferrin (apo-hTf) (Homo sapiens, UniProt P02787); test: UV-Vis absorbance titration of apo-hTf; format: binding
T1 sequence (P02787 20-698): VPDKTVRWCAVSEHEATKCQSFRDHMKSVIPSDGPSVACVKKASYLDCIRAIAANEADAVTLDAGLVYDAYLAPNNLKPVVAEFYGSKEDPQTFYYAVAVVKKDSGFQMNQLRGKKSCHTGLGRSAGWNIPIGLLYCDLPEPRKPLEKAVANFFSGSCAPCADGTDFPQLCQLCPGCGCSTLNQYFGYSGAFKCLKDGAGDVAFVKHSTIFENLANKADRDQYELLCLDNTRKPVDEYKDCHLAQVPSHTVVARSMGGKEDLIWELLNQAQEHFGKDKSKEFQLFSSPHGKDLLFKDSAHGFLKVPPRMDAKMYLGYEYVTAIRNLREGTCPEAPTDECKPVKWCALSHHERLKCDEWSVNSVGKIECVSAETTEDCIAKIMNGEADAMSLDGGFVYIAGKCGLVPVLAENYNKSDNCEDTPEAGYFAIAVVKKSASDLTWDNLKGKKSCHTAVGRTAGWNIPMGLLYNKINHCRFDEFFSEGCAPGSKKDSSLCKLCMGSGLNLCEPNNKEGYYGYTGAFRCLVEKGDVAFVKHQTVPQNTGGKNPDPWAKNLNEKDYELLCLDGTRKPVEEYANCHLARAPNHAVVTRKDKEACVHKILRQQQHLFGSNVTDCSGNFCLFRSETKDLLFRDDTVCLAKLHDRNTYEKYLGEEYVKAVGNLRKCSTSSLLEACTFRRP

[4] = molecular target: T1, apo-human transferrin (apo-hTf); test: Fluorescence quenching of apo-hTf; format: binding; details: for biomolecular quenching rate constant kq: kq=Ksv/τ0; for Stern-Volmer quenching constant Ksv / number of binding sites n: pH 7.4; for quenching association constant Ka: pH 7.4, modified Stern-Volmer
Method in brief: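 Intrinsic fluorescence of apo-hTf in Tris-HCl pH 7.4 was titrated with test compound (Tris-HCl/2% DMSO). Conditions: excitation 280 nm, emission 290–500 nm, slits 10/5 nm, 1.0 cm quartz cell, at 296, 303, 310 and 317 K, triplicate titrations. Intensities were corrected for inner filter effect using absorbances at excitation and emission wavelengths. Ksv came from Stern-Volmer plots of F0/F vs [Q]; kq = Ksv/τ0 (τ0 ~1.0×10−8); Ka and n came from the modified Stern-Volmer equation.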

[5] = molecular target: T1, apo-human transferrin (apo-hTf); test: Thermodynamic parameters of apo-hTf complex formation; format: binding
Method in brief: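 Ksv values were obtained from apo-hTf fluorescence quenching at pH 7.4 at 296, 303, 310 and 317 K. ΔH°, ΔS° and ΔG° were derived from linear regression of ln(Ksv) vs 1/T (Van't Hoff equation).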

[6] = molecular target: T1, apo-human transferrin (apo-hTf); test: Fluorescence resonance energy transfer; format: binding
Method in brief: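 Emission spectrum of 1.0×10−5 mol L−1 apo-hTf and absorption spectrum of 1.0×10−5 mol L−1 test compound were recorded in 20 mM Tris-HCl pH 7.4 at room temperature, 260–450 nm, and their spectral overlap determined. E was calculated from apo-hTf fluorescence without and with equimolar test compound. R0 and donor–acceptor distance r came from Förster equations.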

[7] = molecular target: T1, apo-human transferrin (apo-hTf); test: Far-UV circular dichroism titration of apo-hTf, secondary structure content
Method in brief: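 Apo-hTf (4.0×10−7 mol L−1) in 2 mM Tris-HCl pH 7.4 was titrated with a 1.0×10−3 mol L−1 stock of test compound in Tris-HCl/2% DMSO, to final 0–2.4×10−6 mol L−1. Far-UV CD was recorded from 190–250 nm under nitrogen in a 1.0 cm cell: six scans at 100 nm/min. Baseline was buffer ± DMSO at room temperature. α-Helix was derived from MRE at 208 nm; β-sheet and random coil by the CD-RRG method.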

[8] = molecular target: T1, apo-human transferrin (apo-hTf); details: cited from earlier work; for Ka: Cp2VCl2 bound to apo-hTf
[9] = apo-hTf:Cp2VCl2 complex, ref Zhang et al. 64

[Cl-].[Cl-].[V+4].c1cc[cH-]c1.c1cc[cH-]c1 [Cp2VCl2]
IC50 [1]: 50 µM | IC50 [2]: 33 µM | Ka at 280 nm ([3]; absorbance at 280 nm): 3240 M⁻¹ | Ka at 361 nm ([3]; absorbance at 361 nm): 2670 M⁻¹ | Association constants, Ka, 280 nm ([3]; absorbance of apo-hTf at 280 nm, pH 7.4): 3.24 10^3 M^−1 | Association constants, Ka, 361 nm ([3]; absorbance of apo-hTf at 361 nm, pH 7.4): 2.67 10^3 M^−1 | biomolecular quenching rate constant kq ([4]; 296 K): 3.564e+12 M⁻¹ s⁻¹ | Stern-Volmer quenching constant Ksv ([4]; 296 K): 35640 M⁻¹ | number of binding sites n ([4]; 296 K): 1.23 | quenching association constant Ka ([4]; 296 K): 444400 M⁻¹ | biomolecular quenching rate constant kq ([4]; 303 K): 4.085e+12 M⁻¹ s⁻¹ | Stern-Volmer quenching constant Ksv ([4]; 303 K): 40850 M⁻¹ | number of binding sites n ([4]; 303 K): 1.2 | quenching association constant Ka ([4]; 303 K): 337500 M⁻¹ | biomolecular quenching rate constant kq ([4]; 310 K): 4.26e+12 M⁻¹ s⁻¹ | Stern-Volmer quenching constant Ksv ([4]; 310 K): 42600 M⁻¹ | number of binding sites n ([4]; 310 K): 1.16 | quenching association constant Ka ([4]; 310 K): 240500 M⁻¹ | biomolecular quenching rate constant kq ([4]; 317 K): 4.936e+12 M⁻¹ s⁻¹ | Stern-Volmer quenching constant Ksv ([4]; 317 K): 49360 M⁻¹ | number of binding sites n ([4]; 317 K): 1.11 | quenching association constant Ka ([4]; 317 K): 159800 M⁻¹ | ∆G° ([5]; 296 K): -6.169 kcal/mol | ∆G° ([5]; 303 K): -6.379 kcal/mol | ∆G° ([5]; 310 K): -6.587 kcal/mol | ∆G° ([5]; 317 K): -6.797 kcal/mol | ∆H° ([5]; pH 7.4, from Ksv at 296-317 K): 2.713 kcal/mol | ∆S° ([5]; pH 7.4, from Ksv at 296-317 K): 125.52 J/mol K | Förster critical energy transfer distance R0 ([6]; k^2=2/3, n=1.336, ØD=0.118): 1.78 nm | binding distance r (donor-acceptor) ([6]; k^2=2/3, n=1.336, ØD=0.118): 2.08 nm | efficiency of energy transfer E ([6]; room temperature, 1.0×10^−5 mol L^−1 each): 0.281 | other secondary structure content of apo-hTf ([7]; compound concentration 0.4 (M)): 20% | random coil content of apo-hTf ([7]; compound concentration 0.4 (M)): 33.7% | α-helix content of apo-hTf ([7]; compound concentration 0.4 (M)): 28.4% | β-sheet content of apo-hTf ([7]; compound concentration 0.4 (M)): 17.9% | other secondary structure content of apo-hTf ([7]; compound concentration 0.8 (M)): 20.1% | random coil content of apo-hTf ([7]; compound concentration 0.8 (M)): 33.9% | α-helix content of apo-hTf ([7]; compound concentration 0.8 (M)): 27.9% | β-sheet content of apo-hTf ([7]; compound concentration 0.8 (M)): 18.1% | other secondary structure content of apo-hTf ([7]; compound concentration 1.2 (M)): 20.4% | random coil content of apo-hTf ([7]; compound concentration 1.2 (M)): 34.1% | α-helix content of apo-hTf ([7]; compound concentration 1.2 (M)): 27.2% | β-sheet content of apo-hTf ([7]; compound concentration 1.2 (M)): 18.3% | other secondary structure content of apo-hTf ([7]; compound concentration 1.6 (M)): 20.7% | random coil content of apo-hTf ([7]; compound concentration 1.6 (M)): 34.3% | α-helix content of apo-hTf ([7]; compound concentration 1.6 (M)): 26.5% | β-sheet content of apo-hTf ([7]; compound concentration 1.6 (M)): 18.5% | other secondary structure content of apo-hTf ([7]; compound concentration 2 (M)): 20.8% | random coil content of apo-hTf ([7]; compound concentration 2 (M)): 34.5% | α-helix content of apo-hTf ([7]; compound concentration 2 (M)): 25.8% | β-sheet content of apo-hTf ([7]; compound concentration 2 (M)): 18.9% | other secondary structure content of apo-hTf ([7]; compound concentration 2.4 (M)): 21.1% | random coil content of apo-hTf ([7]; compound concentration 2.4 (M)): 34.6% | α-helix content of apo-hTf ([7]; compound concentration 2.4 (M)): 25.1% | β-sheet content of apo-hTf ([7]; compound concentration 2.4 (M)): 19.2% | Ka ([8]; ref Du et al. 63): 137000 M⁻¹ | Ka ([8]; ref Zhang et al. 64): 32800 M⁻¹ | Ksv [8, 9]: 30400 M⁻¹ | kq [8, 9]: 3.04e+12 M⁻¹ s⁻¹
